Reference: ChEMBL document CHEMBL1151692, “Substituted hippurates and hippurate analogs as substrates and inhibitors of peptidylglycine alpha-hydroxylating monooxygenase (PHM)” (Bioorg Med Chem, 2008)
The source made the active and inactive calls. The rule behind the calls is not given here. Where a SMILES comes first, the peptide text is derived from it. The star is where a group is joined. Dansyl = CN(C)c1cccc2c(S(=O)(=O)*)cccc12; NHOH = ON*

Assays:
[1] = target: peptidylglycine alpha-amidating monooxygenase (Rattus norvegicus) (UniProt P14925); assay: Inhibition of rat peptidylamidoglycolate lyase assessed as ascorbate-independent dealkylation of alpha-hydroxy-hipurate; set-up: concentration or dose not given beside the values; settings: for inhibition: concentration not given here
[2] = target: T1, Peptidylglycine alpha-amidating monooxygenase (Rattus norvegicus) (UniProt P14925); assay: Inhibition of rat recombinant peptidylglycine alpha-amidating monooxygenase in presence of DMSO
T1 sequence (whole entry): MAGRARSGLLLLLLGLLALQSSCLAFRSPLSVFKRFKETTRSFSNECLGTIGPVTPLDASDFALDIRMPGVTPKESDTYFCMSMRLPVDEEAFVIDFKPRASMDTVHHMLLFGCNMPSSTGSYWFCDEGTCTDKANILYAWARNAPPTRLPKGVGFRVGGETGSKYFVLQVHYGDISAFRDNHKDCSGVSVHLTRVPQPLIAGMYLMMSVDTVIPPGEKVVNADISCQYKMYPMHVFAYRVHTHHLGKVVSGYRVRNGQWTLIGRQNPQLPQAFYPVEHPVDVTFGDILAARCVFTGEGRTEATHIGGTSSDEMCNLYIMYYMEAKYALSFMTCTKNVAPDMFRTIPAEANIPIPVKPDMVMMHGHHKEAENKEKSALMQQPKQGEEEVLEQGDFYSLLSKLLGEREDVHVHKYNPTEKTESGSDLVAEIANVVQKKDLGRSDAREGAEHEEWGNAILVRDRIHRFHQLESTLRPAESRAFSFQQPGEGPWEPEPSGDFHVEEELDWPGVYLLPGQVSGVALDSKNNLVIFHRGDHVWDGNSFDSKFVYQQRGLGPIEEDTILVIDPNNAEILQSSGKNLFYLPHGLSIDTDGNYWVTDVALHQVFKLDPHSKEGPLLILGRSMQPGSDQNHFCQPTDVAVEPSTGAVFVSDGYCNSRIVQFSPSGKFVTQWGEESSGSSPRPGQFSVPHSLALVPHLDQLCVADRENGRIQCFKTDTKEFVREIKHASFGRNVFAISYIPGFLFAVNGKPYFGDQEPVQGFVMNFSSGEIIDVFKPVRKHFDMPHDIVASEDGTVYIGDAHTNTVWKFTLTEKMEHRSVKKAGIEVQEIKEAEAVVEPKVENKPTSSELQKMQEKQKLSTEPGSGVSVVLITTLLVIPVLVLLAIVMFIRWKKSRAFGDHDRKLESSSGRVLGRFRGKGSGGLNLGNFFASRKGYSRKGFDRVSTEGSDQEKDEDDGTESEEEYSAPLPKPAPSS

[3] = target: T1, Peptidylglycine alpha-amidating monooxygenase (Rattus norvegicus); assay: Inhibition of rat recombinant peptidylglycine alpha-amidating monooxygenase assessed as inhibition of N-dansyl-Tyr-Val-Gly amidation
[4] = target: T1, Peptidylglycine alpha-amidating monooxygenase (Rattus norvegicus); assay: Inhibition of recombinant rat peptidylglycine alpha-amidating monooxygenase assessed as inhibition of oxygen consumption at 28 mM
[5] = target: T1, Peptidylglycine alpha-amidating monooxygenase (Rattus norvegicus); assay: Inhibition of rat recombinant peptidylglycine alpha-amidating monooxygenase assessed as inhibition of oxygen consumption at 0.9 mM
[6] = target: T1, Peptidylglycine alpha-amidating monooxygenase (Rattus norvegicus); assay: Inhibition of recombinant rat peptidylglycine alpha-amidating monooxygenase assessed as inhibition of oxygen consumption of N-octanoylglycine at 28 mM
Method in brief: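 Recombinant type A rat medullary thyroid carcinoma bifunctional PAM (15–50 μg) added to 100 mM MES/NaOH pH 6.0, 30 mM NaCl, 1% ethanol, 0.001% Triton X-100, 10 μg/mL catalase, 1.0 μM Cu(NO3)2, ascorbate, 200 μM N-octanoylglycine as substrate, and 28 mM test compound. The read-out is the initial rate of O2 consumption on an oxygen monitor at 37 °C.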

DU-145 = assay: Antiproliferative activity against human DU145 cells at greater than 500 uM by trypan blue assay; type: functional, cell-based
[7] = target: T1, Peptidylglycine alpha-amidating monooxygenase (Rattus norvegicus); assay: Ratio of Vm(app) to Km(app) for rat recombinant peptidylglycine alpha-amidating monooxygenase relative to hippuric acid
Method in brief: (§1)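 Recombinant rat type A medullary thyroid carcinoma PAM (bifunctional), 15–50 μg, in 100 mM MES/NaOH pH 6.0, 30 mM NaCl, 1% ethanol, 0.001% Triton X-100, 10 μg/mL catalase, 1.0 μM Cu(NO3)2, 5.0 mM ascorbate, ~200 μM O2, 37 °C. Substrate generally 0.3–5.0 KM,app. Initial O2 consumption rates read by oxygen monitor and fit to Michaelis–Menten.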

[8] = target: T1, Peptidylglycine alpha-amidating monooxygenase (Rattus norvegicus); assay: Activity of rat recombinant peptidylglycine alpha-amidating monooxygenase assessed as stimulation of oxygen consumption
[9] = target: T1, Peptidylglycine alpha-amidating monooxygenase (Rattus norvegicus); assay: Ratio of Vm(app) to Km(app) for rat recombinant peptidylglycine alpha-amidating monooxygenase
Method in brief: as §1

Structure (SMILES): O=C(O)COC(=O)Nc1ccccc1
- inhibition [1]: < 5%

Structure (SMILES): O=C(O)CCSC(=S)Nc1ccccc1
- inhibition [1]: < 5%

Structure (SMILES): O=C(N[C@H](CO)C(=O)O)c1ccccc1
- inhibition [1]: < 5%

Structure (SMILES): O=C(O)CSC(=S)Nc1ccccc1
- IC50 [1]: 3.5 mM

Structure (SMILES): O=C(O)CSc1ccccc1
- inhibition [1]: < 5%

Structure (SMILES): O=C(O)CSC(=S)c1ccccc1
- Kis [2]: 49 µM
- Kis [3]: 39 µM
- inhibition [1]: < 5%

Structure (SMILES): O=C(O)CNC(=S)Nc1ccccc1
- inhibition [1]: < 5%

Structure (SMILES): NCC(=O)NNC(=O)OCc1ccccc1
- inhibition [1]: < 5%

Structure (SMILES): O=C(NCP(=O)(O)O)c1cccnc1
- Activity [4]: Active
- Activity [5]: Active
- Activity [6]: inactive
- inhibition [1]: < 5%

Structure (SMILES): CC(C)C[C@H](NC(=O)[C@@H]1CCCN1)C(=O)NCC(=O)NO (H-Pro-Leu-Gly-{NHOH})
- inhibition [1]: < 5%

Structure (SMILES): CC(SC(=S)c1ccccc1)C(=O)O (racemic)
- inhibition [1]: < 5%

Structure (SMILES): O=C(NO)c1ccccc1O
- inhibition [1]: < 5%

Structure (SMILES): CCCCCCCCCCCC(=S)SCC(=O)O
- inhibition [1]: < 5%

Structure (SMILES): O=C(O)CSC(=S)Cc1ccccc1
- Kis [2]: 13 µM
- Kis [3]: 7.9 µM
- inhibition [1]: < 5%
- Activity (DU-145): Active

Structure (SMILES): COC(=O)CNC(=O)[C@@H](NC(=O)[C@H](Cc1ccc(O)cc1)NS(=O)(=O)c1cccc2c(N(C)C)cccc12)C(C)C (Dansyl-Tyr-Val-Gly-OMe)
- Kis [3]: 54 µM

Structure (SMILES): Cc1ccc(C(=S)SCC(=O)O)cc1
- inhibition [1]: < 5%

Structure (SMILES): O=C(O)CNC(=O)CCCCc1ccccc1
- Activity [7]: 12
- Vmax(app) [8]: 12 s⁻¹
- Ratio [9]: 7.6 ×10⁴ /M/s

Structure (SMILES): O=C(O)CONC(=O)c1ccccc1
- inhibition [1]: < 5%

Structure (SMILES): O=C(O)CNC(=S)Cc1ccccc1
- Activity [7]: 16
- Vmax(app) [8]: 2.4 s⁻¹
- Ratio [9]: 1 ×10⁵ /M/s
